# ChEMBL document CHEMBL5058577, “EUbOPEN Chemogenomics Library 2 (Multiplex)” (2022)
# Test system: U2OS
# Assay: Multiplex assay against U2OS
# Type: toxicity, cell-based
# Details: human
# Summary of the method: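 Cells stained live at seeding with Hoechst33342, BioTracker Green Microtubule Cytoskeleton Dye, MitoTracker Red and Annexin V Alexa Fluor 680 were imaged on a CQ1 microscope at 37°C and 5% CO2 after compound addition. Their classification by CellPathfinder machine-learning gating ran from Hoechst high-intensity objects versus normal cells, to healthy, pyknosed or fragmented nuclei among normal cells, to mitotic or apoptotic among pyknosed cells. Tubulin, mitochondrial-mass and membrane-permeability phenotypes are per cents of healthy-nucleus cells.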
# [1] = 12 h, 1 µM, compound concentration 1 uM, replicate 1
# [2] = 12 h, 1 µM, compound concentration 1 uM, replicate 2
# [3] = 12 h, 10 µM, compound concentration 10 uM, replicate 1
# [4] = 12 h, 10 µM, compound concentration 10 uM, replicate 2
# [5] = 24 h, 1 µM, compound concentration 1 uM, replicate 1
# [6] = 24 h, 1 µM, compound concentration 1 uM, replicate 2
# [7] = 24 h, 10 µM, compound concentration 10 uM, replicate 1
# [8] = 24 h, 10 µM, compound concentration 10 uM, replicate 2
# [9] = 48 h, 1 µM, compound concentration 1 uM, replicate 1
# [10] = 48 h, 1 µM, compound concentration 1 uM, replicate 2
# [11] = 48 h, 10 µM, compound concentration 10 uM, replicate 1
# [12] = 48 h, 10 µM, compound concentration 10 uM, replicate 2
structure (smiles),measurement,setting,value
CN1CCN(c2cc(-c3ccccc3)nc(N)n2)CC1,Population Apoptotic (%),[1],80%
same,Population Fragmented Nuclei (%),[1],32%
same,Population Healthy Nuclei (%),[1],61%
same,Population Hoechst High Intensity Objects (%),[1],2%
same,Population Membrane Permeable-Phenotype (%),[1],5%
same,Population Mitochondria Different-Phenotype (%),[1],2%
same,Population Mitotic Cells (%),[1],20%
same,Population Normal (%),[1],97%
same,Population Pyknosed Nuclei (%),[1],6%
same,Population Tubulin-Different-Phenotype (%),[1],2%
same,Total Cell Count,[1],235
same,Population Apoptotic (%),[2],62%
same,Population Fragmented Nuclei (%),[2],17%
same,Population Healthy Nuclei (%),[2],76%
same,Population Hoechst High Intensity Objects (%),[2],1%
same,Population Membrane Permeable-Phenotype (%),[2],7%
same,Population Mitochondria Different-Phenotype (%),[2],5%
same,Population Mitotic Cells (%),[2],37%
same,Population Normal (%),[2],98%
same,Population Pyknosed Nuclei (%),[2],5%
same,Population Tubulin-Different-Phenotype (%),[2],11%
same,Total Cell Count,[2],141
same,Population Apoptotic (%),[3],86%
same,Population Fragmented Nuclei (%),[3],30%
same,Population Healthy Nuclei (%),[3],63%
same,Population Hoechst High Intensity Objects (%),[3],0%
same,Population Membrane Permeable-Phenotype (%),[3],5%
same,Population Mitochondria Different-Phenotype (%),[3],3%
same,Population Mitotic Cells (%),[3],13%
same,Population Normal (%),[3],99%
same,Population Pyknosed Nuclei (%),[3],6%
same,Population Tubulin-Different-Phenotype (%),[3],3%
same,Total Cell Count,[3],252
same,Population Apoptotic (%),[4],73%
same,Population Fragmented Nuclei (%),[4],8%
same,Population Healthy Nuclei (%),[4],80%
same,Population Hoechst High Intensity Objects (%),[4],1%
same,Population Membrane Permeable-Phenotype (%),[4],10%
same,Population Mitotic Cells (%),[4],26%
same,Population Normal (%),[4],98%
same,Population Pyknosed Nuclei (%),[4],10%
same,Population Tubulin-Different-Phenotype (%),[4],7%
same,Total Cell Count,[4],139
same,Population Apoptotic (%),[5],86%
same,Population Fragmented Nuclei (%),[5],25%
same,Population Healthy Nuclei (%),[5],65%
same,Population Hoechst High Intensity Objects (%),[5],1%
same,Population Membrane Permeable-Phenotype (%),[5],7%
same,Population Mitochondria Different-Phenotype (%),[5],1%
same,Population Mitotic Cells (%),[5],13%
same,Population Normal (%),[5],98%
same,Population Pyknosed Nuclei (%),[5],8%
same,Population Tubulin-Different-Phenotype (%),[5],4%
same,Total Cell Count,[5],278
same,Population Apoptotic (%),[6],80%
same,Population Fragmented Nuclei (%),[6],21%
same,Population Healthy Nuclei (%),[6],73%
same,Population Membrane Permeable-Phenotype (%),[6],6%
same,Population Mitotic Cells (%),[6],20%
same,Population Pyknosed Nuclei (%),[6],5%
same,Population Tubulin-Different-Phenotype (%),[6],9%
same,Total Cell Count,[6],177
same,Population Apoptotic (%),[7],100%
same,Population Fragmented Nuclei (%),[7],23%
same,Population Healthy Nuclei (%),[7],69%
same,Population Hoechst High Intensity Objects (%),[7],1%
same,Population Membrane Permeable-Phenotype (%),[7],9%
same,Population Mitochondria Different-Phenotype (%),[7],3%
same,Population Mitotic Cells (%),[7],0%
same,Population Normal (%),[7],98%
same,Population Pyknosed Nuclei (%),[7],6%
same,Population Tubulin-Different-Phenotype (%),[7],7%
same,Total Cell Count,[7],287
same,Population Apoptotic (%),[8],81%
same,Population Fragmented Nuclei (%),[8],12%
same,Population Healthy Nuclei (%),[8],80%
same,Population Hoechst High Intensity Objects (%),[8],2%
same,Population Membrane Permeable-Phenotype (%),[8],4%
same,Population Mitochondria Different-Phenotype (%),[8],4%
same,Population Mitotic Cells (%),[8],18%
same,Population Normal (%),[8],97%
same,Population Tubulin-Different-Phenotype (%),[8],2%
same,Total Cell Count,[8],166
same,Population Apoptotic (%),[9],83%
same,Population Fragmented Nuclei (%),[9],21%
same,Population Healthy Nuclei (%),[9],69%
same,Population Hoechst High Intensity Objects (%),[9],2%
same,Population Membrane Permeable-Phenotype (%),[9],5%
same,Population Mitochondria Different-Phenotype (%),[9],1%
same,Population Mitotic Cells (%),[9],16%
same,Population Normal (%),[9],97%
same,Population Pyknosed Nuclei (%),[9],9%
same,Population Tubulin-Different-Phenotype (%),[9],2%
same,Total Cell Count,[9],409
same,Population Apoptotic (%),[10],69%
same,Population Fragmented Nuclei (%),[10],19%
same,Population Healthy Nuclei (%),[10],75%
same,Population Hoechst High Intensity Objects (%),[10],3%
same,Population Mitochondria Different-Phenotype (%),[10],2%
same,Population Mitotic Cells (%),[10],30%
same,Population Normal (%),[10],96%
same,Population Pyknosed Nuclei (%),[10],5%
same,Population Tubulin-Different-Phenotype (%),[10],7%
same,Total Cell Count,[10],267
same,Population Apoptotic (%),[11],100%
same,Population Fragmented Nuclei (%),[11],19%
same,Population Healthy Nuclei (%),[11],71%
same,Population Hoechst High Intensity Objects (%),[11],1%
same,Population Membrane Permeable-Phenotype (%),[11],5%
same,Population Mitochondria Different-Phenotype (%),[11],3%
same,Population Mitotic Cells (%),[11],0%
same,Population Normal (%),[11],98%
same,Population Pyknosed Nuclei (%),[11],8%
same,Population Tubulin-Different-Phenotype (%),[11],6%
same,Total Cell Count,[11],420
same,Population Apoptotic (%),[12],88%
same,Population Fragmented Nuclei (%),[12],11%
same,Population Healthy Nuclei (%),[12],78%
same,Population Membrane Permeable-Phenotype (%),[12],2%
same,Population Mitotic Cells (%),[12],12%
same,Population Pyknosed Nuclei (%),[12],10%
same,Population Tubulin-Different-Phenotype (%),[12],1%
same,Total Cell Count,[12],254
